In brackets after ≈: the same amount, converted by molar mass.
Key:
Streptococcus pneumoniae = assay: Antibacterial activity against Streptococcus pneumoniae isolate SP030 by broth microdilution method; type: functional
Method in brief: (§1)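 Standard broth microdilution MIC against macrolide-sensitive strains. For streptococci, 5% horse serum replaced lysed horse blood in the broth, and inocula were grown on Columbia agar with 5% sheep blood. S. aureus was grown on Mueller–Hinton agar.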

HepG2 = assay: Cytotoxicity against human HepG2 cells after 24 hrs by MTS assay; type: cell-based; conditions: HepG2, 24 h
Method in brief: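 Hep G2 cells were kept in RPMI 1640 with 10% FBS at 37 °C and 5% CO2. Wells held 50000 cells and received 1:2 serial dilutions of compound (DMSO stock diluted in medium) for 24 h. MTS reagent was then added for 2 h, absorbance was read at 490 nm, and IC50 was taken from response curves.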

Plasmodium falciparum [1] = assay: Antimalarial activity against chloroquine-resistant Plasmodium falciparum W2 infected in type A rhesus-positive human erythrocytes assessed as [3H]hypoxanthine incorporation after 48 hrs by scintillation counting; type: functional, organism-based
Method in brief: (§2)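 Modified semiautomated microdilution: compounds dissolved in DMSO, diluted in RPMI 1640 with 10% v/v human plasma, serial 1:2 dilutions in triplicate. Infected erythrocytes at 3% hematocrit, 0.25−0.55% parasitemia. [3H]hypoxanthine at 12.5−16 μCi/mL final. Incubated 48 h, 37 °C, in 5% O2/3% CO2/92% N2. Harvested on fiberglass strips, scintillation counted. IC50 by nonlinear regression of concentration−response curves.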

Plasmodium falciparum [2] = assay: Ratio of IC50 for azithromycin to compound IC50 for chloroquine-sensitive Plasmodium falciparum 3D7A infected in type A rhesus-positive human erythrocytes assessed as [3H]hypoxanthine incorporation after 48 hrs by scintillation counting; type: functional
[3] = Selectivity ratio of IC50 for human HepG2 cells to IC50 for chloroquine-sensitive Plasmodium falciparum 3D7A; type: ADME, cell-based; conditions: HepG2 cells versus Plasmodium falciparum 3D7A, read-out: Ratio IC50
Method in brief: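 Selectivity is the HepG2 IC50 divided by the P. falciparum IC50. For HepG2, 50000 cells per well in RPMI 1640 with 10% FBS were exposed to 1:2 serial dilutions for 24 h at 37 °C, 5% CO2. MTS was added for 2 h and absorbance read at 490 nm. Parasite IC50 came from the 48 h [3H]hypoxanthine assay.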

Plasmodium falciparum [4] = assay: Ratio of IC50 for azithromycin to compound IC50 for chloroquine-resistant Plasmodium falciparum W2 infected in type A rhesus-positive human erythrocytes assessed as [3H]hypoxanthine incorporation after 48 hrs by scintillation counting; type: functional
[5] = Aqueous solubility of the compound at pH 4; type: physicochemical
Streptococcus pyogenes = assay: Antibacterial activity against Streptococcus pyogenes isolate 3565 by broth microdilution method; type: functional; method in brief: as §1
Plasmodium falciparum [6] = assay: Antimalarial activity against chloroquine-sensitive Plasmodium falciparum 3D7A infected in type A rhesus-positive human erythrocytes assessed as [3H]hypoxanthine incorporation after 48 hrs by scintillation counting; type: functional, organism-based; method in brief: as §2
Staphylococcus aureus = assay: Antibacterial activity against Staphylococcus aureus ATCC 13709 by broth microdilution method; type: functional; method in brief: as §1
[7] = Selectivity ratio of IC50 for human HepG2 cells to IC50 for chloroquine-sensitive Plasmodium falciparum 3D7A; conditions: HepG2 cells versus Plasmodium falciparum 3D7A

Row | SMILES | MIC (Streptococcus pneumoniae) [µg/mL] | IC50 (HepG2) [nM] | IC50 (Plasmodium falciparum [1]) [nM] | Ratio IC50 (Plasmodium falciparum [2]) | selectivity ratio [3] | Ratio IC50 (Plasmodium falciparum [4]) | solubility [5] [µg/mL] | MIC (Streptococcus pyogenes) [µg/mL] | IC50 (Plasmodium falciparum [6]) [nM] | MIC (Staphylococcus aureus) [µg/mL] | selectivity ratio [7]
1 | CC[C@H]1OC(=O)[C@H](C)[C@@H](O[C@H]2C[C@@](C)(OC)[C@@H](O)[C@H](C)O2)[C@H](C)[C@@H](O[C@@H]2O[C@H](C)C[C@H](N(C)C)[C@H]2OCCC(=O)NCCNc2ccnc3cc(Cl)ccc23)[C@](C)(O)C[C@@H](C)CN(C)[C@H](C)[C@@H](O)[C@]1(C)O | 64 (≈ 62.5 µM) | 18000 | 13 | 3 | 132 | 3 | > 10000 | 64 (≈ 62.5 µM) | 18 | 64 (≈ 62.5 µM) | 132
2 | CC[C@H]1OC(=O)[C@H](C)[C@@H](O[C@H]2C[C@@](C)(OC)[C@@H](O)[C@H](C)O2)[C@H](C)[C@@H](O[C@@H]2O[C@H](C)C[C@H](N(C)C)[C@H]2OCCCNCc2ccnc3ccccc23)[C@](C)(O)C[C@@H](C)CN(C)[C@H](C)[C@@H](O)[C@]1(C)O | > 64 | 45000 | 78 | 3 | 132 | 3 | > 10000 | > 64 | 141 | > 64 | 132
3 | CC[C@H]1OC(=O)[C@H](C)[C@@H](O[C@H]2C[C@@](C)(OC)[C@@H](O)[C@H](C)O2)[C@H](C)[C@@H](O[C@@H]2O[C@H](C)C[C@H](N(C)C)[C@H]2OCCCNCc2cnc3ccccc3c2)[C@](C)(O)C[C@@H](C)CN(C)[C@H](C)[C@@H](O)[C@]1(C)O | > 64 | 20000 | 46 | 3 | 88 | 3 | > 10000 | > 64 | 228 | > 64 | 88
4 | CC[C@H]1OC(=O)[C@H](C)[C@@H](O[C@H]2C[C@@](C)(OC)[C@@H](O)[C@H](C)O2)[C@H](C)[C@@H](O[C@@H]2O[C@H](C)C[C@H](N(C)C)[C@H]2OCCCNCc2ccc3ccccc3n2)[C@](C)(O)C[C@@H](C)CN(C)[C@H](C)[C@@H](O)[C@]1(C)O | > 64 | 30000 | 55 | 3 | 132 | 3 | > 10000 | > 64 | 227 | > 64 | 132
5 | CC[C@H]1OC(=O)[C@H](C)[C@@H](O[C@H]2C[C@@](C)(OC)[C@@H](O)[C@H](C)O2)[C@H](C)[C@@H](O[C@@H]2O[C@H](C)C[C@H](N(C)C)[C@H]2OCCCN(C)Cc2ccnc3ccccc23)[C@](C)(O)C[C@@H](C)CN(C)[C@H](C)[C@@H](O)[C@]1(C)O | > 64 | 45000 | 49 | 3 | 132 | 3 | > 10000 | > 64 | 248 | > 64 | 132
6 | CC[C@H]1OC(=O)[C@H](C)[C@@H](O[C@H]2C[C@@](C)(OC)[C@@H](O)[C@H](C)O2)[C@H](C)[C@@H](O[C@@H]2O[C@H](C)C[C@H](N(C)C)[C@H]2OCCCN(C)Cc2cnc3ccccc3c2)[C@](C)(O)C[C@@H](C)CN(C)[C@H](C)[C@@H](O)[C@]1(C)O | > 64 | 23000 | 47 | 3 | 49 | 3 | > 10000 | > 64 | 466 | > 64 | 49
7 | CC[C@H]1OC(=O)[C@H](C)[C@@H](O)[C@H](C)[C@@H](O[C@@H]2O[C@H](C)C[C@H](N(C)C)[C@H]2OCCCNCc2ccnc3ccccc23)[C@](C)(O)C[C@@H](C)CN(C)[C@H](C)[C@@H](O)[C@]1(C)O | > 64 | > 100000 | 432 | 3 | 132 | 3 | > 10000 | > 64 | 540 | > 64 | 132
